Laboratory results: ChEMBL document CHEMBL3044867, “Antifungal activity of glyceollins isolated from soybean elicited with Aspergillus sojae” (2010)
≈ marks a conversion by molar mass, not a printed value.

Legend:
[1] = tested on: Sclerotinia sclerotiorum; experiment: Inhibition of spore germination of Sclerotinia sclerotiorum KACC 41065; format: functional, organism-based
Summary of the method: (§1)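 Glyceollins were tested at 10, 25, 50, 100, 250 and 500 μg/mL against a 1% DMSO control, with spore suspension at 1.0 × 10^8 spores/mL. 100 μL aliquots went on glass slides in triplicate and were kept in a moist chamber at 25 C for 24 h. Slides were fixed in lactophenol-cotton blue, about 200 spores were counted for germ tubes, and germination was expressed relative to control.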

[2] = tested on: Phytophthora capsici; experiment: Inhibition of spore germination of Phytophthora capsici KACC 40157; format: functional, organism-based; summary of the method: as §1
[3] = tested on: Phytophthora capsici; experiment: Inhibition of spore germination of Phytophthora capsici KACC 40157 at 100 ug/mL measured 3 hr post dose; format: functional; settings: KACC 40157, 3 h
[4] = tested on: Phytophthora capsici; experiment: Inhibition of spore germination of Phytophthora capsici KACC 40157 at 100 ug/mL measured 2 hr post dose; format: functional; settings: KACC 40157, 2 h
[5] = tested on: Phytophthora capsici; experiment: Inhibition of spore germination of Phytophthora capsici KACC 40157 at 25 ug/mL measured 4 hr post dose; format: functional; settings: KACC 40157, 4 h
[6] = tested on: Phytophthora capsici; experiment: Inhibition of spore germination of Phytophthora capsici KACC 40157 at 25 to 100 ug/mL; format: functional, organism-based; settings: TDE = time-dependent effect
[7] = tested on: Botrytis cinerea; experiment: Inhibition of spore germination of Botryotinia fuckeliana KACC 40573 at 100 to 500 ug/mL; format: functional; summary of the method: as §1
[8] = tested on: Fusarium oxysporum; experiment: Inhibition of spore germination of Fusarium oxysporum KACC 41083 at 100 to 500 ug/mL; format: functional; summary of the method: as §1
[9] = tested on: Sclerotinia sclerotiorum; experiment: Inhibition of spore germination of Sclerotinia sclerotiorum KACC 41065 at 500 ug/mL; format: functional; summary of the method: as §1
[10] = tested on: Phytophthora capsici; experiment: Inhibition of spore germination of Phytophthora capsici KACC 40157 at 250 ug/mL; format: functional; summary of the method: as §1
[11] = tested on: Phytophthora capsici; experiment: Inhibition of spore germination of Phytophthora capsici KACC 40157 at 100 ug/mL; format: functional
[12] = tested on: Botrytis cinerea; experiment: Inhibition of spore germination of Botryotinia fuckeliana KACC 40573; format: functional, organism-based; summary of the method: as §1
[13] = tested on: Fusarium oxysporum; experiment: Inhibition of spore germination of Fusarium oxysporum KACC 41083; format: functional, organism-based; summary of the method: as §1
[14] = tested on: Botrytis cinerea; experiment: Antifungal activity against Botryotinia fuckeliana KACC 40573 measured 2 to 4 days post dose by two fold dilution method; format: functional
Summary of the method: (§2)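 Two-fold dilution MIC in potato dextrose broth tubes. The DMSO-dissolved sample was serially diluted to final 10, 25, 50, 100, 250, 500 and 750 μg/mL, then inoculated with 10 μL spore suspension (1 × 10^8 spores/mL, from 10-day cultures). Tubes were incubated 2-4 days at 28 C; the control tube held spores only. MIC was the lowest concentration with no visible growth.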

[15] = tested on: Sclerotinia sclerotiorum; experiment: Antifungal activity against Sclerotinia sclerotiorum KACC 41065 measured 2 to 4 days post dose by two-fold dilution method; format: functional; summary of the method: as §2
[16] = tested on: Phytophthora capsici; experiment: Antifungal activity against Phytophthora capsici KACC 40157 measured 2 to 4 days post dose by two fold dilution method; format: functional; summary of the method: as §2
[17] = tested on: Fusarium oxysporum; experiment: Antifungal activity against Fusarium oxysporum KACC 41083 measured 2 to 4 days post dose by two-fold dilution method; format: functional; summary of the method: as §2
[18] = tested on: Botrytis cinerea; experiment: Antifungal activity against Botryotinia fuckeliana KACC 40573 assessed as inhibition of radial growth at 0.6 mg/disk incubated for 4 to 6 days by disk diffusion method; format: functional
Summary of the method: (§3)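 Disk diffusion on PDA in 9 cm dishes. Sample in DMSO at 40 mg/mL; paper disks loaded with 5 or 15 μL, dried, and set equidistantly. A 6 mm agar plug of the pathogen was placed upside down in the centre. Plates were incubated at 25 C for 4-6 days, until solvent-control growth reached the edge. % inhibition = radial growth versus control; triplicate plates; mean ± SD of three experiments.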

[19] = tested on: Botrytis cinerea; experiment: Antifungal activity against Botryotinia fuckeliana KACC 40573 assessed as inhibition of radial growth at 0.2 mg/disk incubated for 4 to 6 days by disk diffusion method; format: functional; summary of the method: as §3
[20] = tested on: Sclerotinia sclerotiorum; experiment: Antifungal activity against Sclerotinia sclerotiorum KACC 41065 assessed as inhibition of radial growth at 0.6 mg/disk incubated for 4 to 6 days by disk diffusion method; format: functional; summary of the method: as §3
[21] = tested on: Sclerotinia sclerotiorum; experiment: Antifungal activity against Sclerotinia sclerotiorum KACC 41065 assessed as inhibition of radial growth at 0.2 mg/disk incubated for 4 to 6 days by disk diffusion method; format: functional; summary of the method: as §3
[22] = tested on: Phytophthora capsici; experiment: Antifungal activity against Phytophthora capsici KACC 40157 assessed as inhibition of radial growth at 0.6 mg/disk incubated for 4 to 6 days by disk diffusion method; format: functional; summary of the method: as §3
[23] = tested on: Phytophthora capsici; experiment: Antifungal activity against Phytophthora capsici KACC 40157 assessed as inhibition of radial growth at 0.2 mg/disk incubated for 4 to 6 days by disk diffusion method; format: functional; summary of the method: as §3
[24] = tested on: Fusarium oxysporum; experiment: Antifungal activity against Fusarium oxysporum KACC 41083 assessed as inhibition of radial growth at 0.6 mg/disk incubated for 4 to 6 days by disk diffusion method; format: functional; summary of the method: as §3
[25] = tested on: Fusarium oxysporum; experiment: Antifungal activity against Fusarium oxysporum KACC 41083 assessed as inhibition of radial growth at 0.2 mg/disk incubated for 4 to 6 days by disk diffusion method; format: functional; summary of the method: as §3

MIC [14] | MIC [15] | MIC [16] | MIC [17] | SMILES | inhibition [1] | inhibition [2] | inhibition at 100 µg/mL [3] | inhibition at 100 µg/mL [4] | inhibition at 25 µg/mL [5] | inhibition [6] | inhibition (INH) [7] | inhibition (INH) [8] | inhibition at 500 µg/mL [9] | inhibition at 250 µg/mL [10] | inhibition at 100 µg/mL [11] | inhibition [12] | inhibition [13] | inhibition (INH) [18] | inhibition (INH) [19] | inhibition (INH) [20] | other results
750 µg/mL (≈ 2220 µM) | 50 µg/mL (≈ 148 µM) | 25 µg/mL (≈ 73.9 µM) | 250 µg/mL (≈ 739 µM) | C=C(C)[C@@H]1Cc2cc3c(cc2O1)OC[C@@]1(O)c2ccc(O)cc2O[C@@H]31 [GLYCEOLLIN III] | Dose-dependent effect | Dose-dependent effect | 100% | 95% | 50% | tde | 40% | 40% | 100% | 100% | 100% | Dose-dependent effect | Dose-dependent effect | 22.1% | 10.9% | 61% | inhibition (INH) [21]: 48.2%; inhibition (INH) [22]: 40.5%; inhibition (INH) [23]: 37.5%; inhibition (INH) [24]: 40.1%; inhibition (INH) [25]: 27.4%
750 µg/mL (≈ 2220 µM) | 50 µg/mL (≈ 148 µM) | 25 µg/mL (≈ 73.9 µM) | 250 µg/mL (≈ 739 µM) | CC1(C)C=Cc2cc3c(cc2O1)OC[C@@]1(O)c2ccc(O)cc2O[C@@H]31 [GLYCEOLLIN II] | Dose-dependent effect | Dose-dependent effect | 100% | 95% | 50% | tde | 40% | 40% | 100% | 100% | 100% | Dose-dependent effect | Dose-dependent effect | 22.1% | 10.9% | 61% | inhibition (INH) [21]: 48.2%; inhibition (INH) [22]: 40.5%; inhibition (INH) [23]: 37.5%; inhibition (INH) [24]: 40.1%; inhibition (INH) [25]: 27.4%
750 µg/mL (≈ 2220 µM) | 50 µg/mL (≈ 148 µM) | 25 µg/mL (≈ 73.9 µM) | 250 µg/mL (≈ 739 µM) | CC1(C)C=Cc2c(ccc3c2OC[C@@]2(O)c4ccc(O)cc4O[C@@H]32)O1 [GLYCEOLLIN I] | Dose-dependent effect | Dose-dependent effect | 100% | 95% | 50% | tde | 40% | 40% | 100% | 100% | 100% | Dose-dependent effect | Dose-dependent effect | 22.1% | 10.9% | 61% | inhibition (INH) [21]: 48.2%; inhibition (INH) [22]: 40.5%; inhibition (INH) [23]: 37.5%; inhibition (INH) [24]: 40.1%; inhibition (INH) [25]: 27.4%
